≈ marks a conversion by molar mass, not a printed value. Calls of active or inactive are those of the source. The calls are words filed in the database; no cut-off is given here.

Data set [1] deals with T1, Bifunctional epoxide hydrolase 2 (Homo sapiens, UniProt P34913).
T1 sequence (P34913 whole entry): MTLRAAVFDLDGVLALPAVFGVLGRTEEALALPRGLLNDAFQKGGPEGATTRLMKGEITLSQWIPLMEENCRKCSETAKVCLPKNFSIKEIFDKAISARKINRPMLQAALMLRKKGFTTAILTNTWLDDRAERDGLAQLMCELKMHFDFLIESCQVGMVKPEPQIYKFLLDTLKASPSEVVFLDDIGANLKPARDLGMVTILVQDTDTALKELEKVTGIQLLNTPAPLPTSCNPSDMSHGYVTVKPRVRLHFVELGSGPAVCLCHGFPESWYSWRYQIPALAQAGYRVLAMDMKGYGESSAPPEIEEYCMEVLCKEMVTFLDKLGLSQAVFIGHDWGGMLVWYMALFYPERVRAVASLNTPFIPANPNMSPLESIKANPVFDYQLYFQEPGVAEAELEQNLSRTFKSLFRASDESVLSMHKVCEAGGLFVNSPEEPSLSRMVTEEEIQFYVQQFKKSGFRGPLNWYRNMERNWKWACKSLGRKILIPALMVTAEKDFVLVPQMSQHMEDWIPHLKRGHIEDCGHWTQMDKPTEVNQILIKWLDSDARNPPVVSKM

Data set [2] has as its system Mycobacterium tuberculosis. Briefly: microbe, parasite or virus in culture. Format: functional. The following applies: H37Ra.
Data set [3] relates to Mycobacterium tuberculosis. Briefly: Antimycobacterial activity against Mycobacterium tuberculosis H37Ra at 10 uM. The class given is functional, organism-based.
In data set [4] the test system is Mycobacterium tuberculosis. The experiment in a line: Antimycobacterial activity against Mycobacterium tuberculosis H37Ra infected in gamma interferon-knockout mouse assessed as reduction in lung CFU load at 25 mg/kg, po BID dosage beginning at 15 post infection for 9 days (reference value: 8.86 +/- 0.02 log10CFU). The class given is functional.
Data set [5] concerns Mycobacterium tuberculosis. Briefly: Antimycobacterial activity against Mycobacterium tuberculosis H37Ra infected in gamma interferon-knockout mouse assessed as reduction in spleen CFU load at 25 mg/kg, po BID dosage beginning at 15 post infection for 9 days (reference value: 7.30 +/- 0.09 log10CFU). Format: functional.
The conditions of data set [6]: mycobacterium tuberculosis h37ra, cytosol, 5 µM.
Data set [7] has as its system Mycobacterium tuberculosis. The experiment in a line: Inhibition of Mycobacterium tuberculosis epoxide hydrolase E expressed in Escherichia coli BL21AI cells using cyano(6-methoxy-2-napthalenyl)methyl[(2,3)-3-phenyloxiranyl] methyl ester carbonate as substrate at 10 nM preincubated for 10 mins before substrate addition measured after 30 mins by spectrofluorometric analysis.

Data set [8] deals with Mycobacterium tuberculosis. Briefly: Antimycobacterial activity against Mycobacterium tuberculosis H37Ra infected in gamma interferon-knockout mouse assessed as reduction in lung CFU load at 150 mg/kg, po BID dosage beginning at 15 post infection for 9 days (reference value: 8.86 +/- 0.02 log10CFU). The class given is functional.
Data set [9] has as its system Mycobacterium tuberculosis. Briefly: Antimycobacterial activity against Mycobacterium tuberculosis H37Ra infected in gamma interferon-knockout mouse assessed as reduction in spleen CFU load at 150 mg/kg, po BID dosage beginning at 15 post infection for 9 days (reference value: 7.30 +/- 0.09 log10CFU). The class given is functional.
Data set [10] is described as follows: Drug uptake in mouse serum at 140 mg/kg, po administered in 30% Captisol measured after 2 hrs by LC-MS/MS analysis. Format: ADME, organism-based. Also noted: dose 140 mg/kg, route oral. The conditions noted are these: read-out: Drug uptake. Put shortly:
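Non-genetically modified mice were dosed at 140 mg/kg in 30% Captisol by gavage. Blood was clotted for at least 1 h and spun at ~3000g for 15 min, and serum was frozen at −70°C. Serum was diluted 4:1 with methanol containing warfarin (final 5 μM) as internal standard and centrifuged. Samples were quantified by LC/MS against a 7-point calibration curve.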
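Wherever IC50 is given: recombinant enzyme with CMNPC substrate, fluorescence readout of 6-methoxy-2-naphthaldehyde formed over a 10 min reaction.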

Consider `COC(=O)c1cccc(O[C@H]2CC[C@@H](NC(=O)NC34CC5CC(CC(C5)C3)C4)CC2)c1`, for which, in [1], the IC50 came to 2.5 nM. The MIC in data set [2] is over 85 µg/mL. In addition, the outcome in data set [3] was inactive.
`NNC(=O)c1ccncc1` [ISONIAZID] had an MIC in data set [2] of 0.08 µg/mL (≈ 0.583 µM). In addition, the log10cfu is given as 5.41 in data set [4] and 3.63 in data set [5].
`CCCCCO[C@H]1CC[C@H](NC(=O)NC23CC4CC(CC(C4)C2)C3)CC1` came in with an MIC in data set [2] of 25 µg/mL (≈ 69 µM). For the same molecule, the Drug uptake in data set [6] was determined as 128 ng. For the same molecule, in [7], the inhibition is 93%.
Regarding `O=C(Nc1ccc(F)c(F)c1F)NC1C2CC3CC(C2)CC1C3` (configuration not stated), the inhibition in data set [7] was determined as 68%.
With `COC(=O)c1ccc(NC(=O)NC2CCCCCC2)cc1`, 12.3 nM corresponded to half-maximal inhibition in data set [1] (IC50). In addition, the MIC in data set [2] turned out to be 3.63 µg/mL (≈ 12.5 µM). Further, the outcome in [3] was inactive.
Take `O=C(Nc1ccc(OCCCN2CCOCC2)cc1)NC12CC3CC(CC(C3)C1)C2`: in data set [2], the MIC is over 17 µg/mL. This molecule also gave a Drug uptake in [6] of 103 ng. In [7], this molecule gave an inhibition of 19%.
Consider `O=C(NC12CC3CC(CC(C3)C1)C2)N[C@H]1CC[C@H](OC(=O)c2ccccc2)CC1`, for which, in [1], 1 nM corresponded to half-maximal inhibition (IC50). For the same molecule, in [2], the MIC is over 79 µg/mL. For the same molecule, the result in [3] was inactive.
Molecule `COC(=O)c1ccc(NC(=O)NC2C3CC4CC(C3)CC2C4)cc1O` (configuration not stated) returned an MIC in data set [2] of 0.1 µg/mL (≈ 0.29 µM). For the same molecule, the log10cfu in [8] is on record as 8.74; in [9], 7.33.
Turning to `COC(=O)c1ccc(NC(=O)NC23CC4CC(CC(C4)C2)C3)cc1O`, the MIC in data set [2] is 1.1 µg/mL (≈ 3.19 µM). The log10cfu in data set [8] is given as 8.77; in data set [9] it was 7.31. Also, the concentration at 2 h in data set [10] is 3000 nM. Besides, the result in [3] was inactive.

In general, IC50 refers to the concentration that inhibits the measured activity by half. Low values mean inhibition by little substance, high ones a need for much substance. One may read the inhibition as the relative decrease from the control value, in per cent.

The values are drawn from ChEMBL document CHEMBL2029208 (Bioorg Med Chem, 2012).
